Results published in publication PMC6753935 (Journal of Clinical and Translational Science, 2019).
Like-named read-outs stand apart in the source and are kept apart here.

Experiments:
[1] = tested on: human platelets in platelet-rich plasma (PRP); assay: In vitro platelet aggregation in PRP of healthy human volunteers; format: cell-based
Procedure, shortened: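 Healthy donors' venous blood was anticoagulated with citrate (0.38% final), PPACK (0.1 or 0.3 mM final) or heparin (15.8 USP U/ml). PRP was spun at 650 × g for 4 min at room temperature. Aspirin 0.83 mM final for 10 min, then test compound (0.01–3 µM final) for 20 min. Aggregation induced by arachidonic acid 1.5 mM or ADP 5 µM. IC50 from initial-slope inhibition by Hill-equation fit.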

[2] = Clinical pathology: complete blood counts; format: in vivo, cynomolgus monkey (Macaca fascicularis); conditions: arms 1, 2 and 5
Procedure, shortened: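 Same six male monkeys, dosed IM, IV or SC across five arms. EDTA blood for complete counts was drawn pre-dose and at 30, 120 and 270 min post-dose in arms 1–2. Sampling was pre-dose and 15 min in arm 3, 45 min in arm 4, and 120 min in arm 5. Hematocrit and platelet count were recorded.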

[3] = tested on: platelets in platelet-rich plasma (PRP); assay: Light transmission platelet aggregation, RUC-4 IC50 in NHP PRP; format: cell-based, cynomolgus monkey (Macaca fascicularis); conditions: read-out: RUC-4 IC50 for platelet aggregation in NHP, mean ± SD; 5 µM ADP, citrated PRP, initial slope, 4 animals
[4] = molecular target: αIIbβ3 (Homo sapiens, UniProt P05106+P08514); format: cell-based; conditions: five donors, p < 0.0001
Sequence of αIIbβ3 (P08514 32-887 limits assumed): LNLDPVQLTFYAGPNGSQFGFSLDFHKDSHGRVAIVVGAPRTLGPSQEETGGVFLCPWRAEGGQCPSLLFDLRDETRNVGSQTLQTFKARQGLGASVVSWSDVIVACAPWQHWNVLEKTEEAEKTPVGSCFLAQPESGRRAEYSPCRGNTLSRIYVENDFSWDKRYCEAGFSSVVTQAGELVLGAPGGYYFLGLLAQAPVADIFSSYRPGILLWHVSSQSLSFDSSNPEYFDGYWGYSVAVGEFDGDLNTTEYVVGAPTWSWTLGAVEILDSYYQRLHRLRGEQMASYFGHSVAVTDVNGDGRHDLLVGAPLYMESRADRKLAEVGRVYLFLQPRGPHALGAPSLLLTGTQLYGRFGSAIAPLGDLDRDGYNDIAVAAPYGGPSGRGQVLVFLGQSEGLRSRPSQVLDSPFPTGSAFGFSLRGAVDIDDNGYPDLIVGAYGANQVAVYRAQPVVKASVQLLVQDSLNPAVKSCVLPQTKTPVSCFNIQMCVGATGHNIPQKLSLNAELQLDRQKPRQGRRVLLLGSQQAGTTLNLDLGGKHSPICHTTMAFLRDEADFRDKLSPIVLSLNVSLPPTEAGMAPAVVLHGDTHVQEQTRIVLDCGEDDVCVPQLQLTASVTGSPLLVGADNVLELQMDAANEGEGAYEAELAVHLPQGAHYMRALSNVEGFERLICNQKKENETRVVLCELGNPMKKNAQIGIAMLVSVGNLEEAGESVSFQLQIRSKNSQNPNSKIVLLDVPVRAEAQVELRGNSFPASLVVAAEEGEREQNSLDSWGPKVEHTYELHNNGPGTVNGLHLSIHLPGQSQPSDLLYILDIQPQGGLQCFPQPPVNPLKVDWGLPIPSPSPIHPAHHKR
Sequence of αIIbβ3 (P08514 891-1039 partner limits assumed): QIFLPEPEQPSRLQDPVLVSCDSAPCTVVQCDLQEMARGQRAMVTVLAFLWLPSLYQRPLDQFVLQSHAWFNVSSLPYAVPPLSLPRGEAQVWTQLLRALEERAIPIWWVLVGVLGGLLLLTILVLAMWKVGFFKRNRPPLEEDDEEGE
Sequence of αIIbβ3 (P05106 27-788): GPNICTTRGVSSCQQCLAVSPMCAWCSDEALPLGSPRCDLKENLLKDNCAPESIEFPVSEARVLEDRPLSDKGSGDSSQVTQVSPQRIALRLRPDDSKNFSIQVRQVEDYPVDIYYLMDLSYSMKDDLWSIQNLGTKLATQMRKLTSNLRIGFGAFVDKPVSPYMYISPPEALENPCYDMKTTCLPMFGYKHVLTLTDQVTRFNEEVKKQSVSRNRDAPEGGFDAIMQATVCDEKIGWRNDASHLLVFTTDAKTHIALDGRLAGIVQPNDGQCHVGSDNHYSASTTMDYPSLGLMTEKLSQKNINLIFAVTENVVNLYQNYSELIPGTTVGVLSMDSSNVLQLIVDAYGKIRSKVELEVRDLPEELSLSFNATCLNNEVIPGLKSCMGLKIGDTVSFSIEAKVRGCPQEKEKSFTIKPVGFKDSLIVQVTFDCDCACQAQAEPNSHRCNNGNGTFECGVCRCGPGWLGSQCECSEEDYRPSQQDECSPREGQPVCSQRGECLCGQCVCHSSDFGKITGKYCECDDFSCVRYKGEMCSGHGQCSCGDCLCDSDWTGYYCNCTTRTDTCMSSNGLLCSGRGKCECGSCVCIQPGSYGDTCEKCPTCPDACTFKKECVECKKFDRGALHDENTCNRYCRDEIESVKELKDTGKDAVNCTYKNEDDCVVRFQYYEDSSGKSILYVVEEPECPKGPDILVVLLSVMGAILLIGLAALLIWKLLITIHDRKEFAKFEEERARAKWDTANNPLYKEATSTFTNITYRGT

[5] = tested on: platelets in platelet-rich plasma (PRP); assay: ADP-induced platelet aggregation in PRP from NHPs dosed with RUC-4 IM; format: in vivo, cynomolgus monkey (Macaca fascicularis)
Procedure, shortened: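 Six adult male monkeys (3.6–4.8 y; two per dose) got a single unsedated IM injection (0.064 ml/kg) at 1, 1.93 or 3.86 mg/kg. Citrated blood was drawn pre-dose and at 30, 120 and 270 min, plus ~27 h at the top dose. PRP was adjusted to 3 × 10^5/μl with PPP. Light-transmission aggregation at 37°C with stirring, 5 µM ADP. Percent inhibition of the initial slope versus untreated sample.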

[6] = Pharmacokinetics: RUC-4 whole blood concentrations after IM, SC; format: in vivo, cynomolgus monkey (Macaca fascicularis); conditions: for Bioavailability: compared to IV
Procedure, shortened: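 Six male monkeys (two per dose: 1, 1.93, 3.86 mg/kg) received single IV, IM or SC injections (0.064 ml/kg; SC into the abdomen). Repeat arms spanned ~6 months with washout. Blood was sampled pre-dose and at 5–270 min, plus 1 min post-IV. Whole-blood levels measured by LC-MS/MS (HILIC; quadratic curve 5–5000 ng/ml). Non-compartmental analysis; bioavailability relative to IV.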

CC(=O)Oc1ccccc1C(=O)O [Aspirin, acetyl salicylic acid, reference compound]
Effect on arachidonic-acid-induced platelet aggregation ([1]; aspirin 0.83 mM, arachidonic acid 1.5 mM, citrated PRP): eliminated

NCC(=O)Nc1cncc(-c2nn3c(=O)cc(N4CCNCC4)nc3s2)c1 [RUC-4]
Clinical observations (IM, similar at all doses, all animals): some minor bruising and red, raised areas limited to site of injection (thigh) or venipuncture
Clinical observations (IV 1.93 mg/kg, one animal in arm 2): minor nose and gingival bleeding
Clinical observations (IV 3.86 mg/kg, one animal in arm 2 and both animals in arm 3): vomited immediately after the IV injection
Clinical findings (SC, resolved by ~24 hours post-dose): red discoloration of the skin at the venipuncture and administration sites and bruising at sites of injection and inguinal areas
Tolerability (all doses, IM, IV, SC): well tolerated
Difference in RUC-4 IC50, citrate versus heparin and PPACK ([1]; lower IC50 in PRP from citrate-anticoagulated blood): approximately twofold
IC50 ([1]; read-out: RUC-4 IC50, 20 µM TRAP, blood anticoagulated with PPACK (0.3 mM), n = 4): 122 ± 17 nM
IC50 ([1]; read-out: RUC-4 IC50, 20 µM TRAP, blood anticoagulated with heparin (15.8 U/ml), n = 4): 111 ± 7 nM
IC50 ([1]; read-out: RUC-4 IC50, 20 µM TRAP, blood anticoagulated with sodium citrate (0.38%), n = 4): 66 ± 25 nM
IC50 ([1]; read-out: RUC-4 IC50, ADP 20 µM, blood anticoagulated with PPACK (0.1 mM), n = 5): 102 ± 22 nM
IC50 ([1]; read-out: RUC-4 IC50, ADP 20 µM, blood anticoagulated with sodium citrate (0.38%), n = 5): 54 ± 13 nM
IC50 ([1]; read-out: RUC-4 IC50, ADP (5 µM), aspirin (0.83 mM), mean of 5 patients): 37 nM
IC50 ([1]; read-out: RUC-4 IC50, ADP (5 µM), aspirin (0.83 mM), patient 1): 41 nM
IC50 ([1]; read-out: RUC-4 IC50, ADP (5 µM), aspirin (0.83 mM), patient 2): 33 nM
IC50 ([1]; read-out: RUC-4 IC50, ADP (5 µM), aspirin (0.83 mM), patient 3): 32 nM
IC50 ([1]; read-out: RUC-4 IC50, ADP (5 µM), aspirin (0.83 mM), patient 4): 43 nM
IC50 ([1]; read-out: RUC-4 IC50, ADP (5 µM), aspirin (0.83 mM), patient 5): 37 nM
IC50 ([1]; read-out: RUC-4 IC50, ADP (5 µM), vehicle, mean of 5 patients): 40 nM
IC50 ([1]; read-out: RUC-4 IC50, ADP (5 µM), vehicle, patient 1): 52 nM
IC50 ([1]; read-out: RUC-4 IC50, ADP (5 µM), vehicle, patient 2): 38 nM
IC50 ([1]; read-out: RUC-4 IC50, ADP (5 µM), vehicle, patient 3): 34 nM
IC50 ([1]; read-out: RUC-4 IC50, ADP (5 µM), vehicle, patient 4): 47 nM
IC50 ([1]; read-out: RUC-4 IC50, ADP (5 µM), vehicle, patient 5): 31 nM
IC50 ([1]; read-out: RUC-4 IC50, arachidonic acid (1.5 mM), vehicle, mean of 5 patients): 61 nM
IC50 ([1]; read-out: RUC-4 IC50, arachidonic acid (1.5 mM), vehicle, patient 1): 67 nM
IC50 ([1]; read-out: RUC-4 IC50, arachidonic acid (1.5 mM), vehicle, patient 2): 52 nM
IC50 ([1]; read-out: RUC-4 IC50, arachidonic acid (1.5 mM), vehicle, patient 3): 41 nM
IC50 ([1]; read-out: RUC-4 IC50, arachidonic acid (1.5 mM), vehicle, patient 4): 72 nM
IC50 ([1]; read-out: RUC-4 IC50, arachidonic acid (1.5 mM), vehicle, patient 5): 71 nM
IC50 ([1]; read-out: RUC-4 IC50 for ADP-induced aggregation, ADP 5 µM, aspirin-treated platelets (0.83 mM), citrated PRP): 37 ± 5 nM
Reductions in hematocrit, assessment [2]: considered consistent with the blood drawing from the animals
Platelet counts, trend ([2]; possible exception animal 4 at 1.93 mg/kg IM): did not demonstrate obvious drug-related trends by dose or time after administration
IC50 [3]: 807 ± 231 nM
Average correlation between inhibition of platelet aggregation and inhibition of PAC-1 binding [4]: 0.96
Average inhibition of the initial slope of platelet aggregation in the two animals tested ([5]; IM 1.00 mg/kg, 30 minutes): b (Values of whole blood RUC-4 levels corresponding to an average of >80% inhibition of the initial slope of platelet aggregation in the two animals tested.)
Average inhibition of the initial slope of platelet aggregation in the two animals tested ([5]; IM 1.00 mg/kg, 120 minutes): c (Values of whole blood RUC-4 levels corresponding to an average of 0%–80% inhibition of the initial slope of platelet aggregation in the two animals tested.)
Average inhibition of the initial slope of platelet aggregation in the two animals tested ([5]; IM 1.00 mg/kg, 270 minutes): c (Values of whole blood RUC-4 levels corresponding to an average of 0%–80% inhibition of the initial slope of platelet aggregation in the two animals tested.)
Average inhibition of the initial slope of platelet aggregation in the two animals tested ([5]; IM 1.93 mg/kg, 30 minutes): b (Values of whole blood RUC-4 levels corresponding to an average of >80% inhibition of the initial slope of platelet aggregation in the two animals tested.)
Average inhibition of the initial slope of platelet aggregation in the two animals tested ([5]; IM 1.93 mg/kg, 120 minutes): b (Values of whole blood RUC-4 levels corresponding to an average of >80% inhibition of the initial slope of platelet aggregation in the two animals tested.)
Average inhibition of the initial slope of platelet aggregation in the two animals tested ([5]; IM 1.93 mg/kg, 270 minutes): c (Values of whole blood RUC-4 levels corresponding to an average of 0%–80% inhibition of the initial slope of platelet aggregation in the two animals tested.)
Average inhibition of the initial slope of platelet aggregation in the two animals tested ([5]; IM 3.86 mg/kg, 30 minutes): b (Values of whole blood RUC-4 levels corresponding to an average of >80% inhibition of the initial slope of platelet aggregation in the two animals tested.)
Average inhibition of the initial slope of platelet aggregation in the two animals tested ([5]; IM 3.86 mg/kg, 120 minutes): b (Values of whole blood RUC-4 levels corresponding to an average of >80% inhibition of the initial slope of platelet aggregation in the two animals tested.)
Average inhibition of the initial slope of platelet aggregation in the two animals tested ([5]; IM 3.86 mg/kg, 270 minutes): c (Values of whole blood RUC-4 levels corresponding to an average of 0%–80% inhibition of the initial slope of platelet aggregation in the two animals tested.)
Inhibition of the initial slope of aggregation in response to ADP ([5]; IM, all samples with whole blood RUC-4 concentration ≥ ~8 nM): > 80%
Inhibition of the initial slope of ADP-induced aggregation ([5]; IM, all three doses (1.0, 1.93, 3.86 mg/kg), 30 minutes post-dosing): > 80%
Time to peak level ([6]; 1.0 mg/kg SC): 15 min
Time to peak blood levels ([6]; IM): ≤ 5 min
T1/2 ([6]; IM 1.00 mg/kg): 16.8 min
Whole blood level ([6]; IM 1.00 mg/kg, 5 minutes): 3.415 µM
Whole blood level ([6]; IM 1.00 mg/kg, 15 minutes): 2.118 µM
Whole blood level ([6]; IM 1.00 mg/kg, 30 minutes): 0.164 µM
Whole blood level ([6]; IM 1.00 mg/kg, 45 minutes): 0.236 µM
Whole blood level ([6]; IM 1.00 mg/kg, 120 minutes): < 0.008 µM
Whole blood level ([6]; IM 1.00 mg/kg, 270 minutes): < 0.007 µM
Bioavailability ([6]; IM 1.00 mg/kg): 1.2
T1/2 ([6]; IM 1.93 mg/kg): 16.8 min
Whole blood level ([6]; IM 1.93 mg/kg, 5 minutes): 3.796 µM
Whole blood level ([6]; IM 1.93 mg/kg, 15 minutes): 3.692 µM
Whole blood level ([6]; IM 1.93 mg/kg, 30 minutes): 0.297 µM
Whole blood level ([6]; IM 1.93 mg/kg, 45 minutes): 0.333 µM
Whole blood level ([6]; IM 1.93 mg/kg, 120 minutes): 0.008 µM
Whole blood level ([6]; IM 1.93 mg/kg, 270 minutes): < 0.007 µM
Bioavailability ([6]; IM 1.93 mg/kg): 0.80
T1/2 ([6]; IM 3.86 mg/kg): 31.8 min
Whole blood level ([6]; IM 3.86 mg/kg, 5 minutes): 16.009 µM
Whole blood level ([6]; IM 3.86 mg/kg, 15 minutes): 8.783 µM
Whole blood level ([6]; IM 3.86 mg/kg, 30 minutes): 0.837 µM
Whole blood level ([6]; IM 3.86 mg/kg, 45 minutes): 0.952 µM
Whole blood level ([6]; IM 3.86 mg/kg, 120 minutes): 0.016 µM
Whole blood level ([6]; IM 3.86 mg/kg, 270 minutes): < 0.007 µM
Bioavailability ([6]; IM 3.86 mg/kg): 0.88
Time to peak levels ([6]; IM and SC, all doses except 1.0 mg/kg SC): ≤ 5 min
Time to peak blood levels ([6]; SC): ≤ 5 min
T1/2 ([6]; SC 1.00 mg/kg): 33.6 min
Whole blood level ([6]; SC 1.00 mg/kg, 5 minutes): 0.746 µM
Whole blood level ([6]; SC 1.00 mg/kg, 15 minutes): 0.819 µM
Whole blood level ([6]; SC 1.00 mg/kg, 30 minutes): 0.497 µM
Whole blood level ([6]; SC 1.00 mg/kg, 45 minutes): 0.241 µM
Whole blood level ([6]; SC 1.00 mg/kg, 120 minutes): 0.077 µM
Bioavailability ([6]; SC 1.00 mg/kg): 0.55
T1/2 ([6]; SC 1.93 mg/kg): 24.6 min
Whole blood level ([6]; SC 1.93 mg/kg, 5 minutes): 3.445 µM
Whole blood level ([6]; SC 1.93 mg/kg, 15 minutes): 3.056 µM
Whole blood level ([6]; SC 1.93 mg/kg, 30 minutes): 1.295 µM
Whole blood level ([6]; SC 1.93 mg/kg, 45 minutes): 0.551 µM
Whole blood level ([6]; SC 1.93 mg/kg, 120 minutes): 0.104 µM
Bioavailability ([6]; SC 1.93 mg/kg): 0.78
T1/2 ([6]; SC 3.86 mg/kg): 23.4 min
Whole blood level ([6]; SC 3.86 mg/kg, 5 minutes): 6.036 µM
Whole blood level ([6]; SC 3.86 mg/kg, 15 minutes): 5.310 µM
Whole blood level ([6]; SC 3.86 mg/kg, 30 minutes): 3.523 µM
Whole blood level ([6]; SC 3.86 mg/kg, 45 minutes): 1.098 µM
Whole blood level ([6]; SC 3.86 mg/kg, 120 minutes): 0.225 µM
Bioavailability ([6]; SC 3.86 mg/kg): 0.60
